Shown are actives, neighbours in structure and some others; about 2.3% of the full set was active somewhere.
TRPC4 PAM: TRPC4 (mouse) allosteric potentiation; HEK293 TRPC4beta/mu-opioid, DAMGO EC20, Fluo-4 Ca2+ flux; hits give high values; B-score at 10 µM; hit rate 0.42% among 310,000;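 active = B-score of calcium response area above 5 SD of library B-scores, with initial fluorescence ratio within 5 SD of library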
Target sequence (Q9QUQ5 whole entry, looked up): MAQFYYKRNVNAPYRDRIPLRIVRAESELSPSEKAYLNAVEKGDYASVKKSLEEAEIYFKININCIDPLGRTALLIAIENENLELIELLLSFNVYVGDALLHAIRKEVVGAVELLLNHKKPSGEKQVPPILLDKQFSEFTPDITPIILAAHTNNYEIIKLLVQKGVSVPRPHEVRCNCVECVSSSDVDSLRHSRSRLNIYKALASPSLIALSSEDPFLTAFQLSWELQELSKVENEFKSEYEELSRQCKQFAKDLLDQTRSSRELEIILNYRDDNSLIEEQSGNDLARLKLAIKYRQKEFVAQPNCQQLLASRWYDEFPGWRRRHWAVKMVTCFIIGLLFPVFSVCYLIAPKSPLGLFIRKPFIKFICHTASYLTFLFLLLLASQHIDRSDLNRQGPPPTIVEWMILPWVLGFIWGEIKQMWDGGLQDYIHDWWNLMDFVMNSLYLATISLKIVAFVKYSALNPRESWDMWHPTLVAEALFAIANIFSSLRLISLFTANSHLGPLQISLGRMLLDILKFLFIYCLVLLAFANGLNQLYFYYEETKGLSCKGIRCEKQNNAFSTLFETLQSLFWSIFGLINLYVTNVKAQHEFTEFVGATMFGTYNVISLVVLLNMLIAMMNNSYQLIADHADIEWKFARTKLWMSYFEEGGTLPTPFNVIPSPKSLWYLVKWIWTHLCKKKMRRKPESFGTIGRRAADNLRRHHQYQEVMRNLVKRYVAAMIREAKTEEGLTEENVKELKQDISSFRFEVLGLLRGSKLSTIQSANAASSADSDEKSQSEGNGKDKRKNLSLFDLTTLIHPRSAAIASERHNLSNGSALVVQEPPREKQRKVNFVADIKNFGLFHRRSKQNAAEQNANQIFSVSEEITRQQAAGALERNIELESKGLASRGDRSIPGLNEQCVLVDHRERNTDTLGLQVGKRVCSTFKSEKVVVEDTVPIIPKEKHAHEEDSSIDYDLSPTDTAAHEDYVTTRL
TRPC4 agonist: TRPC4 (mouse) channel activation | hit rate 0.49% among 310,000 | B-score at 10 µM | Q9QUQ5 | HEK293 TRPC4beta/mu-opioid, Fluo4 calcium fluorescence; hits give high values;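 active = B-score above 5 SD of library B-scores, and initial fluorescence ratio not above library mean plus 5 SD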;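 note: positive B-score marks a calcium rise read as TRPC4 activation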
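Assay system – TRPC4beta and mu-opioid receptor HEK293 stable cells · Measured by – Fluo4 fluorescence, kinetic · Schedule – dye loading 45 min room temperature, 110 s kinetic read · Read-out – B-scored integrated calcium fluorescence ratio · Controls – buffer and maximal DAMGO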
TRPC6 inhibitor: mouse TRPC6 channel inhibition; Q61143; HEK293-TRPC6, membrane potential dye, ACh-evoked depolarization; hits give low values; B-score at 10 µM; hit rate 1.1% among 310,000; AID 2553;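 active = B-score under library mean minus 3 SD, initial fluorescence not abnormally high, positive integrated signal ratio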;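 note: B-score derived from integrated fluorescence ratio over the kinetic read; more negative B-score means stronger inhibition of depolarization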
TRPC4 block: blocks the mouse TRPC4 cation channel; HEK293 TRPC4beta/mu-opioid, DAMGO-evoked Fluo4 calcium flux; hits give low values; Q9QUQ5; B-score at 10 µM; hit rate 0.39% among 300,000;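 active = B-score over 3 SD under the library average, no early fluorescence shift, positive overall ratio signal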
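Assay system: HEK293 cells with stable TRPC4beta plus mu-opioid receptor expression; Probe or stimulus: DAMGO in two steps, submaximal then maximal; Dosing: single-point compound dosing; Measured by: Fluo4 calcium-dye fluorescence, kinetic read; Read-out basis: B score from integrated Fluo4 fluorescence ratio.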
TRPC6 act: activates the mouse TRPC6 cation channel; HEK293-TRPC6 membrane potential dye fluorescence; hits give high values; B-score at 10 µM; hit rate 0.13% among 310,000;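 active = B-score of the integrated fluorescence ratio above library mean plus 3 SD, and starting fluorescence ratio within library mean plus 5 SD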;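 note: higher score means more depolarization so channel activation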
TRPC4 spec 2: second check of whether TRPC6 inhibitors also affect mouse TRPC4; AID 2776; hit rate 42% among 920; HEK293 TRPC4/MOR, membrane potential dye fluorescence; channel activated by saturating DAMGO dose; shares compounds with TRPC6 inhibitor; inhibition, % at 10 µM;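 active = compounds whose fluorescence signal differed from control wells by over 3 SD, either direction, in both duplicate plates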
TRPC4 spec: selectivity of TRPC6 inhibitors: effect on mouse TRPC4; shares compounds with TRPC6 inhibitor; HEK293 TRPC4/mu-opioid, membrane potential fluorescence; activity change, negative = inhibition, % at 10 µM; hit rate 61% among 920; AID 2777;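 active = rise or fall in signal beyond 3 SD of buffer-only wells in both replicate plates, either sign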;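 note: integrated kinetic ratio of fluorescence range over baseline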
HEK293 MPD ctr 2-1: parental HEK293 nonspecific activity of TRPC6 inhibitors, second screen; signal change vs control, % at 10 µM; shares compounds with TRPC6 inhibitor; AID 2779; hit rate 31% among 920; parental HEK293 membrane potential dye fluorescence; maximal acetylcholine challenge after compound addition;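 active = membrane potential signal moving either way by over 3 SD of the maximum-effect control, in both duplicate plates, meaning non-specific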
HEK293 MPD ctr-1: parental HEK293 nonspecific activity of TRPC6 inhibitors. parental HEK293 membrane potential dye fluorescence. AID 2780. membrane potential signal change, % at 10 µM. hit rate 60% among 920. shares compounds with TRPC6 inhibitor;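 active = membrane potential signal shifting up or down by more than 3 SD of buffer-only wells, on both duplicate plates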
HEK293 MPD ctr-2: parental HEK293 nonspecific activity of TRPC6 modulators. shares compounds with TRPC6 inhibitor. membrane potential dye fluorescence. membrane potential signal change, % at 10 µM. hit rate 51% among 2,400;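 active = membrane potential signal moves up or down beyond 5 SD from buffer-only wells, on both duplicate plates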
HEK293 MPD ctr 2-2: second check of TRPC6 modulator effects in parental HEK293 cells; shares compounds with TRPC6 inhibitor; hit rate 14% among 2,400; inhibition, % at 10 µM; membrane potential dye fluorescence; after compound, maximal acetylcholine stimulation; AID 488926;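 active = membrane potential signal drops by more than 5 SD from the mean control signal, in both duplicate plates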
TRPC4 ctr mod: mouse TRPC4 off-target activity of TRPC6 modulators | HEK293 TRPC4/mu-opioid, membrane potential fluorescence | hit rate 69% among 2,400 | shares compounds with TRPC6 inhibitor | percent change from control (negative = decrease, positive = increase), % at 10 µM;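 active = membrane potential signal moved up or down beyond 5 SD of buffer control wells, in both duplicate plates, actives on both sides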
TRPC4/MOR inh 2: second selectivity test of TRPC6 modulators against mouse TRPC4; shares compounds with TRPC6 inhibitor; HEK293 TRPC4/mu-opioid, membrane potential dye fluorescence; stimulated with maximal-effect DAMGO; inhibition, % at 10 µM; hit rate 55% among 2,400;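 active = drop in membrane potential signal beyond 5 SD of the control wells in both duplicate plates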;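 note: TRPC4 counter screen for TRPC6 hits run under conditions tuned for TRPC6 not TRPC4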
TRPC6 inh conf: mouse TRPC6 inhibitor confirmation. shares compounds with TRPC6 inhibitor. HEK293-TRPC6, membrane potential dye, ACh-evoked depolarization. inhibition, % at 10 µM. hit rate 43% among 3,300. AID 488960;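 active = fluorescence ratio falls more than 5 SD below the full-stimulation control mean, in both duplicate runs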;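 note: integrated fluorescence ratio of peak minus minimum over baseline after agonist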
TRPC6 act confirm: mouse TRPC6 activator confirmation; HEK293-TRPC6 membrane potential dye fluorescence, FDSS; AID 488961; shares compounds with TRPC6 inhibitor; hit rate 11% among 2,800; activation, % at 10 µM;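 active = ratio signal rise beyond 5 SD above unstimulated control wells' mean, seen in both duplicate runs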
A number is an active result; i = inactive; nt = no result shown.

SMILES	TRPC4 PAM	TRPC4 agonist	TRPC6 inhibitor	TRPC4 block	TRPC6 act	HEK293 MPD ctr-2	HEK293 MPD ctr 2-2	TRPC4 ctr mod	TRPC4/MOR inh 2	TRPC6 inh conf	TRPC6 act confirm	others
C/C(=N\OCC(=O)OC(C)C(=O)Nc1ccc(C(N)=O)cc1)c1ccc2c(c1)OCO2 (stereo unspecified)	i	i	i	i	i	nt	nt	nt	nt	nt	nt
CC(C)(C)NC(=S)N/N=C\c1ccc(-c2ccc([N+](=O)[O-])cc2)o1	16	i	i	i	17.6	i	i	51.0%	i	i	i
C/C(=N\NC(=O)c1ccc([N+](=O)[O-])cc1Cl)c1ccccc1	i	i	i	i	i	nt	nt	nt	nt	nt	nt
CC1CCN=C(N)S1 (stereo unspecified)	i	i	i	i	i	nt	nt	nt	nt	nt	nt
CC(=O)/C(=N/Nc1ccccc1[N+](=O)[O-])N1CCCc2ccccc21	i	i	-6.6	i	i	i	i	i	49%	i	i
S=C(NCCCN1CCOCC1)Nc1ccc(Cl)cc1Cl	i	i	-5.33	i	i	i	i	i	i	i	i
C=CCOc1ccc(Br)cc1CNC(C)(C)C	i	i	-6.1	i	i	214%	98%	52%	100%	80%	nt
Cn1c(=O)c(-c2cc(Br)ccc2N)nc2ccccc21	i	i	i	i	i	nt	nt	nt	nt	nt	nt
Cc1ccc(O)c(CCc2ccc(O)cc2)n1	i	i	i	i	i	nt	nt	nt	nt	nt	nt
Cc1ccc(Cn2c(SCC(=O)NCC3CCCO3)nc3c2c(=O)n(C)c(=O)n3C)cc1 (stereo unspecified)	i	i	i	i	i	nt	nt	nt	nt	nt	nt
Fc1ccccc1N1CCN(C2CCN(Cc3c[nH]c4ccccc34)CC2)CC1	i	i	-5.2	i	i	148%	i	19%	58%	i	nt
CCN(CC)c1ccc(/C=C2/C(=O)ON=C2C)cc1	i	i	i	i	13	799%	i	59%	i	i	133%
CCc1ccccc1NS(=O)(=O)c1ccc2c(c1)NC(=O)CC(=O)N2	i	i	-9.36	i	i	nt	nt	nt	nt	i	i	TRPC4 spec 2=i;TRPC4 spec=i;HEK293 MPD ctr 2-1=i;HEK293 MPD ctr-1=i
CC(NCC1(N2CCOCC2)CCCCC1)C(=O)Nc1ccc(Cl)cc1Cl (stereo unspecified)	i	i	i	i	i	nt	nt	nt	nt	nt	nt
CCCCn1c2ccc(C)cc2c2nnc(SCCN3CCCCC3)nc21	i	i	-5.8	i	i	i	i	i	66%	45%	i
CC(C)(C)c1[nH]nc2c1C(C1C=CCCC1)C(C#N)=C(N)O2 (stereo unspecified)	i	i	i	i	i	nt	nt	nt	nt	nt	nt
C=CCN1C(=O)N(c2ccc(Cl)cc2)C(=O)C1CC(=O)Nc1ccc(F)cc1 (stereo unspecified)	i	i	-5.79	i	i	-66.5%	i	-16.5%	i	i	i
COc1cc(OC)c2c(-c3ccccc3)cc(=O)oc2c1C(CCN1CCCCC1)c1ccc(N(C)C)cc1 (stereo unspecified)	i	116	-6.23	i	i	i	i	36.0%	103.5%	55.0%	i
CC(O)[C@H]1CNC(=O)C(=O)N1CCCCC1CCCCC1 (stereo partly specified)	i	i	i	i	i	nt	nt	nt	nt	nt	nt
CC(C)C(=O)Nc1ccc(NC(=O)c2cccc3c(Br)cccc23)cc1	i	i	i	i	i	nt	nt	nt	nt	nt	nt
Cc1nc(Nc2cccc(O)c2)c2c3c(sc2n1)CCC3	i	i	i	i	i	nt	nt	nt	nt	nt	nt
CCOC(=O)N1CCC(N2CCN(C3CCCC3)C(CCO)C2)CC1 (stereo unspecified)	i	i	-8.2	i	i	nt	nt	nt	nt	i	i	TRPC4 spec 2=i;TRPC4 spec=i;HEK293 MPD ctr 2-1=i;HEK293 MPD ctr-1=i
NC(=O)c1c(NC(=O)c2ccc(S(=O)(=O)N3CCOCC3)cc2)sc2c1CCCCC2	i	i	i	i	i	nt	nt	nt	nt	nt	nt
CCN(CC)CCCOC(=O)C1(c2ccccc2)CCCC1	i	i	-9.05	i	i	nt	nt	nt	nt	59.6%	nt	TRPC4 spec 2=i;TRPC4 spec=11.7%;HEK293 MPD ctr 2-1=12.0%;HEK293 MPD ctr-1=12.0%
CCOC(=O)c1c(C)n(-c2ccccc2)c2ccc(O)c(CN(C)C)c12	i	i	-6.51	i	i	-90.5%	i	-17.5%	65.0%	69.0%	i
SMILES	TRPC4 PAM	TRPC4 agonist	TRPC6 inhibitor	TRPC4 block	TRPC6 act	HEK293 MPD ctr-2	HEK293 MPD ctr 2-2	TRPC4 ctr mod	TRPC4/MOR inh 2	TRPC6 inh conf	TRPC6 act confirm	others
COc1cc(NC2=Nc3cccc4cccc2c34)cc(OC)c1OC	i	i	-5.1	i	i	i	i	i	32%	i	i
CCN(CC)CCSc1nc2ccccc2c(=S)n1-c1ccccc1	i	i	-7.3	i	i	nt	nt	nt	nt	i	i	TRPC4 spec 2=33%;TRPC4 spec=3.5%;HEK293 MPD ctr 2-1=238%;HEK293 MPD ctr-1=7.1%
COC(=O)C(C)NC(=O)c1ccc(C(C)(C)C)cc1 (stereo unspecified)	i	i	i	i	i	nt	nt	nt	nt	nt	nt
Cc1ccc(Sc2c([N+](=O)[O-])c(C)nn2C)cc1	i	i	-8.32	i	i	nt	nt	nt	nt	84.7%	i	TRPC4 spec 2=i;TRPC4 spec=i;HEK293 MPD ctr 2-1=-4.0%;HEK293 MPD ctr-1=i
CCC(C)c1ccc(NC(=O)Nc2cnccn2)cc1 (stereo unspecified)	i	i	i	i	i	nt	nt	nt	nt	nt	nt
Cc1c(OC(C)C(=O)N2C[C@H]3C[C@@H](C2)c2cccc(=O)n2C3)ccc2c3c(c(=O)oc12)CCC3 (stereo partly specified)	i	i	-4.98	i	i	95.5%	i	12.0%	i	i	nt
CCCC(=O)N/C(N)=N/c1nc(C)c2cc(C)ccc2n1	i	i	i	i	i	nt	nt	nt	nt	nt	nt
CCOc1cc(/C=N/N2CCN(Cc3ccccc3)CC2)ccc1O	i	i	i	i	i	nt	nt	nt	nt	nt	nt
COc1ccc(-c2nn(C)c3sc(C(=O)NCCN(C)C)cc23)cc1OC	i	i	i	i	i	nt	nt	nt	nt	nt	nt
CN1CCc2c(sc(NC(=O)c3ccc(S(=O)(=O)N4CCCCCC4)cc3)c2C(N)=O)C1	i	i	-6.45	i	i	i	i	-69.0%	i	i	i

Assay outcomes as filed in PubChem BioAssay.
